According to ChEMBL document CHEMBL3352649, “2,2'-Dihydroxybenzophenones and their carbonyl N-analogues as inhibitor scaffolds for MDR-involved human glutathione transferase isoenzyme A1-1” (Bioorg Med Chem, 2014):

What was measured:
[1] = target: T1, Glutathione S-transferase A1 (Homo sapiens, UniProt P08263); assay: Inhibition of human GSTA1 activity assessed as conjugation between CDNB and GSH
T1 sequence (P08263 whole entry): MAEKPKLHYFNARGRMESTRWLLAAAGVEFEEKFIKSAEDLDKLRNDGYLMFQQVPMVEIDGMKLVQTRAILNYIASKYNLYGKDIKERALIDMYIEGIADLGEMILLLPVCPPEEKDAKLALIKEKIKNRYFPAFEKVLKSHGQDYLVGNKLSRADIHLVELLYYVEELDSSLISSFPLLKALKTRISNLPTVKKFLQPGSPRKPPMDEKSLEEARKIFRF

[2] = target: T2, Glutathione S-transferase A1 (Homo sapiens) (UniProt P08263); assay: Inhibition of human GSTA1 activity assessed as conjugation between CDNB and GSH at 25 uM
T2 sequence (whole entry): T1 sequence (P08263 whole entry)
Procedure, shortened: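 1 mL of 100 mM potassium phosphate pH 6.5, 0.75 µmol GSH, 25 nmol compound (from 5 mM DMSO stock), enzyme; 1 min at 25 °C, then 0.3 µmol CDNB. Read at 340 nm. Remaining activity is relative to a 5 µL DMSO replacement, mean of three assays.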

[3] = target: T1, Glutathione S-transferase A1; assay: Mixed-type inhibition of human GSTA1 activity by double reciprocal Lineweaver-Burk graph

| Compound | IC50 [1] [µM] | inhibition [2] [%] | Ki [3] [µM] |
| --- | --- | --- | --- |
| O=C(c1ccccc1O)c1cc(Br)ccc1O | 0.24 | 87.7 | 0.36 |
| O=C(c1ccccc1O)c1ccccc1O | – | 0 | – |
